The text below walks through data of ChEMBL document CHEMBL4680104, “Structure-Based Optimization of Small-Molecule Inhibitors for the β-Catenin/B-Cell Lymphoma 9 Protein-Protein Interaction” (J Med Chem, 2018).

The nature of data set [1]: Effect on HPRT mRNA expression in human SW480 cells at 2 uM incubated for 24 hrs by qPCR analysis relative to control. The data set is classed as ADME, cell-based. The settings on record: read-out: FC. The method in brief:
(§1)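 SW480 cells at 1 × 10^6/mL were treated with inhibitor for 24 h. Total RNA was extracted with TRIzol and cDNA made by first-strand synthesis. SYBR green qPCR used human HPRT primers, with CT values normalised to GAPDH as internal reference. Performed in triplicate.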

A short description of data set [2]: Effect on HPRT mRNA expression in human SW480 cells at 4 uM incubated for 24 hrs by qPCR analysis relative to control. The class given is ADME, cell-based. To be noted: read-out: FC. The method in brief:
as §1
(Real-time PCR tracks product formation cycle by cycle.)

Data set [3] in a line: Effect on HPRT mRNA expression in human SW480 cells at 8 uM incubated for 24 hrs by qPCR analysis relative to control. The data set is classed as ADME, cell-based. To be noted: read-out: FC. The gist of the method: as §1
Data set [4] can be described thus: Inhibition of protein interaction between beta-catenin D145A mutant (unknown origin)/N-terminal biotinylated human BCL9 ( 350 to 375 residues) incubated for 1 hr by Alpha-screen competitive inhibition assay.
The nature of data set [5]: Inhibition of protein interaction between beta-catenin D145A/E155A mutant (unknown origin)/N-terminal biotinylated human BCL9 ( 350 to 375 residues) incubated for 1 hr by Alpha-screen competitive inhibition assay. For orientation: Alpha assays give light when donor and acceptor beads are brought close together.
The nature of data set [6]: Inhibition of protein interaction between beta-catenin K181A mutant (unknown origin)/N-terminal biotinylated human BCL9 ( 350 to 375 residues) incubated for 1 hr by Alpha-screen competitive inhibition assay.
For data set [7], the target named is T1, beta-catenin-B-cell lymphoma 9 protein complex (Homo sapiens) (UniProt P35222+O00512). As to the kind of experiment: Inhibition of protein interaction between beta-catenin /BCL9 in human SW480 cells assessed as reduction in Wnt target genes by measuring Axin2 mRNA expression incubated for 24 hrs by qPCR analysis. The class given is cell-based. The gist of the method: (§2)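 SW480 cells at 1 × 10^6/mL were treated with a range of inhibitor concentrations for 24 h. Total RNA was extracted with TRIzol and reverse-transcribed to cDNA. SYBR Green qPCR was run for Axin2, LEF1 and cyclin D1, with HPRT as a non-target housekeeping gene. CT values were normalized to GAPDH. Triplicate.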

The target in data set [8] is T1, beta-catenin-B-cell lymphoma 9 protein complex (Homo sapiens). As to the kind of experiment: Inhibition of protein interaction between beta-catenin /BCL9 in human SW480 cells assessed as reduction in Wnt target genes by measuring cyclin D1 mRNA expression incubated for 24 hrs by qPCR analysis. The class given is cell-based. The method in brief: as §2
Data set [9] has the same target. As to the kind of experiment: Inhibition of protein interaction between beta-catenin /BCL9 in human SW480 cells assessed as reduction in Wnt target genes by measuring LEF1 mRNA expression incubated for 24 hrs by qPCR analysis. The data set is classed as cell-based. The method in brief:
as §2

For data set [10] the target is unchanged. As to the kind of experiment: Inhibition of protein interaction between beta-catenin /BCL9 in human SW480 cells assessed as reduction in Wnt target genes by measuring c-Myc protein expression at 25 to 100 uM incubated for 24 hrs by Western blot analysis. The class given is cell-based. The settings on record: dose 25-100 µM. The method in brief: (§3)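 SW480 cells at 1 × 10^6 cells/mL were treated with a range of inhibitor concentrations for 24 h. Cells were lysed in Tris/NaCl/NP-40/deoxycholate/SDS buffer with protease inhibitors. Lysates were run on 8% SDS-PAGE and blotted to nitrocellulose. Blots were probed overnight at 4 °C for total β-catenin (mostly the E-cadherin-bound pool), active β-catenin (dephosphorylated S37/T41), cyclin D1, c-myc and β-tubulin. Detection used infrared secondary antibodies. Duplicate.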

The target is the same in data set [11]. As to the kind of experiment: Inhibition of protein interaction between beta-catenin /BCL9 in human SW480 cells assessed as reduction in active form of beta-catenin expression incubated for 24 hrs by Western blot analysis. The data set is classed as cell-based. The gist of the method: as §3
For orientation: Immunoblotting shows a protein as a band on a membrane.

The test system of another data set is SW480. As to the kind of experiment: Effect on E-cadherin-bound beta-catenin levels in human SW480 cells at 25 to 100 uM incubated for 24 hrs by Western blot analysis. The data set is classed as functional, cell-based. The settings on record: dose 25-100 µM. The method in brief: as §3
For data set [12], the target named is T1, beta-catenin-B-cell lymphoma 9 protein complex (Homo sapiens). As to the kind of experiment: Inhibition of protein interaction between full-length beta-catenin (unknown origin) / full-length BCL9 (unknown origin) in human HCT-116 cells incubated for 24 hrs by co-immunoprecipitation assay. The data set is classed as cell-based. The gist of the method: (§4)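 Intact HCT116 cells at 1 × 10^6/mL were treated with a range of inhibitor concentrations for 24 h. They were then lysed in Tris pH 7.4/NaCl/NP-40/EDTA buffer with protease inhibitors and precleared on A/G agarose. Anti-β-catenin immunoprecipitation ran overnight at 4 °C, with A/G capture for 3 h and five washes. Samples were run on 8% SDS-PAGE and immunoblotted for BCL9 and E-cadherin.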

Another data set concerns HCT-116. As to the kind of experiment: Inhibition of protein interaction between full-length beta-catenin (unknown origin) / full-length E-cadherin (unknown origin) in human HCT-116 cells incubated for 24 hrs by co-immunoprecipitation assay. The data set is classed as cell-based. The gist of the method:
as §4

Data set [13] in a line: Effect on HPRT mRNA expression in human SW480 cells at 25 uM incubated for 24 hrs by qPCR analysis relative to control. The data set is classed as ADME, cell-based. The settings on record: read-out: FC. The method in brief: as §1
The nature of data set [14]: Effect on HPRT mRNA expression in human SW480 cells at 50 uM incubated for 24 hrs by qPCR analysis relative to control. The settings on record: read-out: FC. The class given is ADME, cell-based. The gist of the method:
as §1

Data set [15] is described as follows: Effect on HPRT mRNA expression in human SW480 cells at 100 uM incubated for 24 hrs by qPCR analysis relative to control. The class given is ADME, cell-based. To be noted: read-out: FC. The gist of the method:
as §1

A short description of data set [16]: Drug level in human HCT-116 cells assessed as per million cells at 50 uM incubated for 6 hrs at 4 degC in presence of DMEM media with 10% FBS. The settings on record: hct-116, 6 h. The data set is classed as ADME, cell-based. The gist of the method:
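Cells were incubated with 50 μM compound for 6 h in 5 mL DMEM with 10% FBS, at 37 °C or at 4 °C. Cell-bound compound was quantified by a previously described method and expressed as nmol per million cells. The 4 °C incubation was used to estimate binding to the cell membrane through nonspecific association.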

Data set [17] deals with T1, beta-catenin-B-cell lymphoma 9 protein complex (Homo sapiens). As to the kind of experiment: Inhibition of protein interaction between beta-catenin /BCL9 in human SW480 cells assessed as reduction in Wnt target genes by measuring cyclin D1 protein expression at 2 to 8 uM incubated for 24 hrs by Western blot analysis. The data set is classed as cell-based. The settings on record: dose 2-8 µM. The gist of the method: as §3

Activity calls are given as the source filed them. No cut-off for these calls is given here.

As to `Cc1cc(F)ccc1-c1cc(NC(=O)c2ccc(O[C@H]3CCNC3)c(-c3ccc(F)c(F)c3)c2)ccc1O[C@H]1CCNC1.Cl.Cl`, the fold induction at 2 µM in data set [1] was found to be 0.166. Besides, the fold induction at 4 µM in data set [2] stood at 0.136. Further, in data set [3], the fold induction at 8 µM turned out to be 0.124.

For `Cl.Cl.O=C(Nc1ccc(O[C@@H]2CCNC2)c(-c2cccc(-c3nn[nH]n3)c2)c1)c1ccc(O[C@H]2CCNC2)c(-c2ccc(F)c(F)c2)c1`, the Ki (in general, the dissociation constant of the complex between target and ligand, obtained from inhibition or displacement) was found to be 3 µM in data set [4], 12 µM in data set [5] and 4.1 µM in [6]. Moreover, the inhibition entry in data set [7], in [8], in [9], in data set [11] and in [12] was “Dose-dependent effect” throughout. Further, the inhibition entry in data set [10] is “Active”. For the same compound, the outcome in the data set with SW480 was inactive. Further, the inhibition entry in the data set on HCT-116 is “inactive”. Moreover, the fold induction at 25 µM in data set [13] was found to be 0.99. For the same compound, in data set [14], the fold induction at 50 µM was determined as 0.979. Further, in data set [15], the fold induction at 100 µM is 0.969. In data set [16], the Drug uptake is on record as 5.1 nmol.

`Cl.Cl.O=C(Nc1ccc(O[C@H]2CCNC2)c(-c2ccc(F)cc2)c1)c1ccc(O[C@H]2CCNC2)c(-c2ccc3ccsc3c2)c1`: the Ki in [4] was 4.2 µM; in data set [5] it was 12 µM; in [6], 1.7 µM. Moreover, the inhibition result in data set [7], in data set [8], in data set [9] and in [11] was “Dose-dependent effect” throughout. The inhibition result in data set [17] was “Active”. In addition, the fold induction at 2 µM in data set [1] was found to be 1.21. Besides, the fold induction at 4 µM in data set [2] is 1.04.

Turning to `Cl.Cl.O=C(Nc1ccc(O[C@H]2CCNC2)c(-c2ccc(F)cc2)c1)c1ccc(O[C@H]2CCNC2)c(-c2ccc(F)c(F)c2)c1`, the inhibition entry in [7], in data set [8] and in [9] was “Dose-dependent effect” each time.
